17 molecules from ChEMBL document CHEMBL4145578, “Protoilludane, Illudalane, and Botryane Sesquiterpenoids from the Endophytic Fungus Phomopsis sp. TJ507A” (J Nat Prod, 2018) can be followed below.

The structures appear in SMILES notation.

One data set relates to L02. Briefly: Cytotoxicity against human L02 cells assessed as effect on cell viability at 40 uM after 24 hrs by MTT assay. It is filed as cell-based. To be noted: l02, 24 h. Summed up:
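L-02 cells grown in DMEM with 10% FBS at 37 °C and 5% CO2, seeded at 5 × 10^3 cells/well, then settled over 12 h. Compound in DMSO added at 40 μM final (DMSO below 0.4%) for 24 h. MTT (5 mg/mL stock) added for a further 4 h. Formazan dissolved in DMSO and absorbance read at 570 nm.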
For orientation: Tetrazolium assays rely on reduction of a dye to a coloured formazan, in cell work by metabolically active cells.

The target of data set [1] is Beta-secretase 1 (Homo sapiens) (UniProt P56817). In words: Inhibition of BACE1 (unknown origin) at 0.5 uM using BACE1 substrate measured after 2 hrs by FRET assay relative to control.
Chain of Beta-secretase 1 (Homo sapiens) (P56817 whole entry): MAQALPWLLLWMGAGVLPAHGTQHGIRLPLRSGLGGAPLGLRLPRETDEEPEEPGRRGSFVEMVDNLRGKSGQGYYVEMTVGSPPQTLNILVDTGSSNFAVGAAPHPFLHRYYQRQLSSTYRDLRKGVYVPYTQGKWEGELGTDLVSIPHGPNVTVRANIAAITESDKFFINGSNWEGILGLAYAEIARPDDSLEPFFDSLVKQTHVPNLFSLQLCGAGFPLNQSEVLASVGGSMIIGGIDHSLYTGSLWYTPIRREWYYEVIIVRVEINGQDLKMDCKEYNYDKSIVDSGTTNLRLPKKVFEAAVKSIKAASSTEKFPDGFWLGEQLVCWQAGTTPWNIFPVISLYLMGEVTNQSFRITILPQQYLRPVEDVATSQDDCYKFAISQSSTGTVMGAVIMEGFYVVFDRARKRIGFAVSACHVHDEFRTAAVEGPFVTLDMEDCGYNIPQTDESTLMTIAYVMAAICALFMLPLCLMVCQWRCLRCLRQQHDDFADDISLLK

Consider `CC1=C2CC[C@]2(C)[C@]2(O)C(=CC(C)(C)[C@H]2O)C1=O`, for which, in the data set on L02, the Activity result is recorded as “Non-Toxic”. As to `CC(=O)OCCc1c(C)c(O)c2c(c1C)[C@@H](O)C(C)(C)C2`, the Activity entry in the data set on L02 was “Non-Toxic”. On the same count and under the same terms, under `Cc1cc2c(c(C)c1CCO)C(=O)C(C)(C)C2` [PTEROSIN Z] stands “Non-Toxic”; under `Cc1c(O)c2c(c(C)c1CCO)C(=O)C(C)(C)[C@@H]2O`, “Non-Toxic”. With `Cc1ccc2c3c1C(=O)OC[C@@]3(C)[C@H](O)C2(C)C`, the Activity entry with L02 was “Non-Toxic”. With `CC1C(=O)C2=CC(C)(C)C[C@]2(O)[C@@]2(C)CCC12` (some centres not stated), the Activity entry in the data set on L02 is given as “Non-Toxic”.

`CC1=C2CC[C@]2(C)[C@@H]2C(=CC(C)(C)[C@H]2O)C1=O`: in the data set with L02, the Activity result is listed as “Non-Toxic”. Consider `Cc1cc2c(c(C)c1CCO)CC(C)(C)C2`, for which the Activity result in the data set on L02 was “Non-Toxic”. Take `C[C@H]1C(=O)[C@]2(O)CC(C)(C)C[C@@H]2[C@@]2(C)CC[C@@]12O`: the Activity entry in the data set with L02 was “Non-Toxic”. Still for that read-out and setting: under `CC1=C2[C@H](O)C[C@]2(C)[C@H]2CC(C)(C)C=C2C1=O` stands “Non-Toxic”. In the case of `CC1=C2CC[C@]2(C)[C@H]2C[C@@](C)(CO)C=C2C1=O`, the Activity entry in the data set with L02 is reported as “Non-Toxic”. Take `CC1C(=O)C2=CC(C)(C)C[C@]2(O)[C@@]2(C)C[C@@H](O)C12` (some centres not stated): the Activity result in the data set on L02 was “Non-Toxic”. With `CC1=C2OCC[C@]2(C)[C@H]2CC(C)(C)C=C2C1=O`, the Activity result in the data set on L02 was “Non-Toxic”. Take `CC1=C2[C@H](O)C[C@]2(C)[C@H]2C[C@@](C)(CO)C=C2C1=O`: in the data set with L02, the Activity entry is given as “Non-Toxic”. Turning to `CC1=C2[C@H](O)C[C@]2(C)[C@H]2C[C@](C)(CO)C=C2C1=O`, the Activity entry with L02 is on record as “Non-Toxic”. On the same count and under the same terms, under `Cc1c(O)c2c(c(C)c1CCO)C(=O)C(C)(C)C2` [ONITIN] stands “Non-Toxic”. A word on the inhibition: it is the drop in the measured response relative to a control, in per cent. A high value points to a response far below the control. Turning to `C[C@@]1(c2cc(-c3cncnc3)c(F)cc2F)CCSC(N)=N1`, the inhibition in data set [1] was 38.6%.
